Screens from PubChem.
CendR NRP1 mod – NRP-1/CendR interaction modulation. inhibition, % at 25 µM. FAM-RPARPAR peptide binding to NRP-1, fluorescence polarization. AID 602438. 0.85% of 360,000 active. O14786;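 active = inhibition or corrected inhibition above about 18%, plus a signal ratio from 0.5 to 1.5, limit read from the data, passing the limit was not always enough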
Target sequence (O14786 whole entry, looked up): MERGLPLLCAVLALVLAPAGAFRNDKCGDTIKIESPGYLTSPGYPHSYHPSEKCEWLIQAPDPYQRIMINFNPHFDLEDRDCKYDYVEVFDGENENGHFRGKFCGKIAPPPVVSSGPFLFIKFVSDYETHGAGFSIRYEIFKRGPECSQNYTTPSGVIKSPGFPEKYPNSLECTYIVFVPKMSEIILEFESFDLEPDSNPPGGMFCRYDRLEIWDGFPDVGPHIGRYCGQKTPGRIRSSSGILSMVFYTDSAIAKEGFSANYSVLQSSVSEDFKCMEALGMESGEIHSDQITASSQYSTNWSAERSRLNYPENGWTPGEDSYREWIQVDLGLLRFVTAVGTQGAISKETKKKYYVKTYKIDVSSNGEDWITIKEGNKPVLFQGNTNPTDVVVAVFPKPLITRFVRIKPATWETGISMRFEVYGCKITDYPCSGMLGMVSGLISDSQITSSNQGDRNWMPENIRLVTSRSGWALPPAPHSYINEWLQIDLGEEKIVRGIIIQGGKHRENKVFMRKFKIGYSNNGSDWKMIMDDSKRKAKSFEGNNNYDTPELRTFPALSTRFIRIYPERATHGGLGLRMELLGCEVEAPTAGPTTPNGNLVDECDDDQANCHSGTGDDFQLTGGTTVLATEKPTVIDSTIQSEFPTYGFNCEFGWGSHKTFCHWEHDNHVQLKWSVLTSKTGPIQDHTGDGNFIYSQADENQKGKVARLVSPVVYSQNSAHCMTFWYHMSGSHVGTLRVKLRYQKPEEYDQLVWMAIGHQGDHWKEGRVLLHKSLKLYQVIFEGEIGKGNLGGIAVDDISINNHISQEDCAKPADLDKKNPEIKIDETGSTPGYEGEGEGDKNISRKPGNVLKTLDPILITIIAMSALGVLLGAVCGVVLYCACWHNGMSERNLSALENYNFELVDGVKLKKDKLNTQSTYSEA
DDE Tn6 FP inh – DD(E)-Tn6 binding inhibition, primary FP screen; Fibrin DD(E) TRITC-Tn6 fluorescence polarization displacement; inhibition, % at 8.3 µM; 0.21% of 370,000 active; P02675;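 active = inhibition above a per-campaign cutoff: mean of compounds within control limits plus 3 SD, cut at about 15% in these data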;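 also: 0% = median of all compound wells on the plate and 100% = blocking peptide control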
CRFR2-BP ag – CRF-BP/CRF-R2 complex agonism; HEK293 CRF-R2/CRF-BP, calcium dye fluorescence (FLIPR); percent of saturating CRF peptide response; activation, % at 13.2 µM; 0.46% of 350,000 active; AID 588473;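 active = activation of at least 50%, plus an integration ratio under a set limit after plate pattern correction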;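 also: plate controls were neutral control wells without compound for no effect and CRF at EC100 for full effect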
CRFBP-R2 block – antagonists of CRF-binding protein/CRF-R2 receptor complex | inhibition, % at 11.8 µM | HEK293 CRF-R2/CRF-BP, CRF-induced calcium fluorescence | 0.59% of 350,000 active | AID 588475;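 active = inhibition of the ligand-induced calcium signal above about 50% at the single tested concentration, limit read from the data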
KLK7 zymogen act – activates the human kallikrein-7 zymogen; purified proKLK7, EDANS-DABCYL substrate fluorescence; 100% is mature enzyme control, 0% vehicle; activation, % at 7 µM; 0.9% of 370,000 active;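 active = activation above the mean of all tested compounds plus 3 SD, computed per campaign excluding outliers beyond control limits, cut at about 13% in these data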
DDE Tn7 FP inh – disrupts Tn7 cyclic peptide binding to fibrin D-Dimer-E complex; FP displacement of FITC-Tn7 peptide from fibrin DD(E); 0% = median of compound wells per plate; inhibition, % at 8.3 µM; 0.13% of 370,000 active;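 active = inhibition above the mean of compounds falling within the control limits plus 3 SD of them, cut at about 14% in these data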;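 also: 0% = plate median of compound wells and 100% = 10 µM Aha-Tn7 peptide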
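Assay system: human fibrin DD(E). Input: DD(E) 2 µM final. Medium: Tris buffer with calcium and detergent, pH 7.8. Compound dosing: single point at 8.3 µM. Timing: 10 min plus 3 h, room temperature. Technique: fluorescence polarization of the labelled Tn7 tracer. Read-out: percent inhibition. Replicates: singlicate testing.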
proKLK7 act conf – proKLK7 activation, confirmation; 68% of 3,200 active; purified proKLK7, EDANS-DABCYL substrate fluorescence; scaled: vehicle 0, mature enzyme 100; activation, % at 7 µM; shares compounds with KLK7 zymogen act; AID 686949;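 active = activation, as change over the incubation, above the mean of all tested compounds plus 3 SD, cut at about 13% in these data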
EDANS interfere – fluorescence interference counter-screen for KLK7 activators | shares compounds with KLK7 zymogen act | EDANS-DABCYL substrate fluorescence interference, no enzyme, 4 h; solvent 0%, active enzyme control 100% | activation, % at 7 µM | 80% of 3,200 active;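 active = activation above the all-compound mean plus 3 SD, ignoring values outside control-based bounds, cut at about 4.8% in these data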;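 also: value is the 4 h activation minus the activation read at time zero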
Numbers without * were called inactive; · = no result shown. A selection: hits, their analogues and other compounds. The true share with any hit is near 2.9%.

SMILES | CendR NRP1 mod | DDE Tn6 FP inh | CRFR2-BP ag | CRFBP-R2 block | KLK7 zymogen act | DDE Tn7 FP inh | proKLK7 act conf | EDANS interfere
N#CC1=C(N)Oc2cc(N)ccc2C1c1ccc(F)cc1F (stereo not drawn) | 44.2 | -4.5 | 30.2 | -65.1 | 17.0* | 3.7 | 13.4* | 15.0*
Cc1noc(C)c1NC(=O)N(C)C[C@H]1Oc2ccc(NC(=O)NC(C)C)cc2C(=O)N([C@H](C)CO)C[C@H]1C | 0.9 | -6.3 | 0.7 | 7.3 | -0.5 | -0.5 | · | ·
C[C@@H](NC(=O)C[C@H]1CC[C@H]2[C@@H](COc3ccc(NC(=O)Nc4ccccc4)cc3C(=O)N2C)O1)c1ccccc1 | · | 3.2 | · | · | 0.0 | -0.1 | · | ·
CNc1cncc(-c2ccc(O)cc2)n1 | -2.6 | -1.1 | · | · | 41.0* | -2.3 | 18.9* | 18.6*
CCc1cc(C(=O)NC(C)C2CCCO2)cs1 (stereo not drawn) | 1.7 | -6.8 | -0.4 | 8.3 | -0.6 | -5.4 | · | ·
NCCN1CCN(S(=O)(=O)c2ccc3c(c2)CCN3C(=O)C2CCC2)CC1 | · | -1.1 | · | · | 0.3 | 2.1 | · | ·
O=C(COC(=O)c1ccccc1NCCO)NCC1CCCCC1 | 2.6 | 3.5 | -0.3 | -10.3 | 20.9* | -2.2 | 5.4 | 5.2*
COc1cccc(C2Nc3ccc4ccccc4c3C3=C2C(=O)CC(C)(C)C3)c1OCC(=O)O (stereo not drawn) | 20.7 | -9.3 | 0.9 | -0.2 | 26.3* | 3.9 | 10.7 | 5.4*
CCOC(=O)C1=CCN(S(=O)(=O)c2ccc(Cl)cc2)C1c1cccc(Br)c1 (stereo not drawn) | · | 3.8 | · | · | 0.1 | 2.3 | · | ·
Cc1cc(O)ccc1NS(=O)(=O)c1ccc2c3c(cccc13)C(=O)N2 | -6.0 | -8.3 | -0.1 | -5.9 | 80.7* | -2.6 | 85.6* | 98.2*
COC(=O)C1=CN(C(C)C)C=C(C(=O)OC)C1c1cc(Br)c(OC)c(OC)c1 | 16.8 | 7.1 | -1.1 | 48.1 | -7.1 | 7.9 | · | ·
Cc1cc(C)c2c(n1)nn1c(NCCCN(C)C)cc(C)nc21 | 1.0 | 6.3 | -2.1 | 17.9 | 71.6* | -0.3 | 46.2* | 48.1*
OCc1ccccc1-c1cnc2cccnn12 | 5.7 | -0.6 | · | · | 82.0* | -4.2 | 66.5* | 78.6*
COCCN(CCOC)Cc1c(O)ccc2c3c(c(=O)oc12)CCC3 | 1.3 | -0.8 | -0.7 | 2.0 | 61.2* | -10.2 | 70.0* | 74.0*
COc1ccc(C2Nc3ccccc3C(=O)N2NS(=O)(=O)c2ccc(C)cc2)cc1OC (stereo not drawn) | 0.1 | -15.8 | -0.5 | 0.1 | 31.2* | 1.7 | 7.7 | 7.1*
CC(C)(C)N(Cc1ccccc1)C(=O)COC(=O)Cn1[nH]c(=O)c2ccccc2c1=O | -4.1 | 0.7 | -1.5 | -27.9 | -0.2 | -2.2 | · | ·
O=C(c1ccco1)N1C(=O)c2cccc3cccc1c23 | -4.8 | -7.5 | 0.5 | -2.1 | 35.1* | 2.4 | 87.0* | 89.7*
CN(C(=O)c1cccnc1)c1nnc(-c2cnccn2)s1 | 0.4 | 0.4 | 1.1 | 3.9 | 42.4* | 6.1 | 32.7* | 34.4*
CC(=O)N1CCCN(S(=O)(=O)c2ccc3c(c2)c(=O)n(C)c(=O)n3C)CC1 | · | 0.7 | · | · | -0.2 | 1.4 | · | ·
O=[n+]1cc(-c2cc3ccccc3o2)n([O-])c2c1CCCC2 | -1.4 | -1.6 | 0.4 | 0.2 | 14.9* | -5.3 | 12.4 | 17.8*
COC(=O)CSc1ccc2c(N)c(C(=O)OC)sc2c1 | -8.0 | 2.4 | 0.0 | 2.0 | 45.1* | 6.5 | 26.8* | 28.8*
CC(COc1ccccc1)CN1CCC(C(O)(c2ccccc2)c2ccccc2)CC1 (stereo not drawn) | · | 5.4 | · | · | 0.6 | 3.6 | · | ·
O=C(CCc1ccccc1)N[C@H]1[C@@H](OC(=O)C2CC2)CCC[C@@]12C(=O)N(Cc1ccccc1)c1ccccc12 | · | -3.2 | · | · | 0.1 | -5.9 | · | ·
Cc1ccc2nc(-c3ccc(NC(=O)Cc4cccs4)cc3)[nH]c2c1 | 5.6 | -7.7 | 0.0 | -5.3 | 52.4* | -1.0 | 8.2 | 2.9
CCOC(=O)Nc1ccc2c(COC(=O)CN(C)S(=O)(=O)c3ccc(C)cc3)cc(=O)oc2c1 | -9.5 | -3.8 | 0.3 | 15.8 | 1.5 | 1.5 | · | ·
SMILES | CendR NRP1 mod | DDE Tn6 FP inh | CRFR2-BP ag | CRFBP-R2 block | KLK7 zymogen act | DDE Tn7 FP inh | proKLK7 act conf | EDANS interfere
COCCCNC(=O)C1CCN(C(=O)c2oc3cc4sc(N(C)C)nc4cc3c2C)CC1 | 1.8 | -9.1 | -1.9 | 20.3 | 21.0* | 2.9 | -5.0 | -4.5
COc1ccccc1-n1c(=O)c(C#N)c(-c2ccc([N+](=O)[O-])cc2)c2cc(C(=O)c3cc(F)ccc3O)cnc21 | 1.5 | 0.4 | 0.4 | 18.5 | -0.1 | -0.4 | · | ·
Cc1ccc(S(=O)(=O)NC(C(=O)Oc2ccc3ccc(=O)oc3c2)c2ccccc2)cc1 (stereo not drawn) | 17.4 | 7.8 | -0.9 | -6.5 | 63.1* | -7.5 | 329.0* | 377.0*
O=C(COC(=O)c1ccccc1NCCO)NNC(=O)c1cccs1 | 2.3 | 0.6 | -1.3 | 7.5 | 38.1* | 2.0 | 35.0* | 37.2*
CC1(C)CC(=O)C=C(C#CC2CC2)C1 | · | -2.3 | · | · | 0.5 | 6.5 | · | ·
Cc1ccc(CNC(=O)OC(C)(C)C)c(/C=C/S(=O)(=O)NCCc2ccccc2)c1 | · | -2.2 | · | · | -0.3 | -5.5 | · | ·
Cc1cc(C)c2c(N)c3cccc(C)c3nc2n1 | -18.1 | -7.1 | 39.6 | 16.3 | 15.0* | 10.2 | 46.4* | 41.5*
CCOc1ccc2nc(NCCNC(=O)CC)c(C#N)cc2c1 | 19.7 | 7.1 | -2.5 | 24.3 | 28.8* | 2.7 | 40.1* | 44.2*
CC(OC(=O)c1ccccc1NCCO)C(=O)NC1CCCCC1C (stereo not drawn) | -4.5 | -2.4 | -2.4 | 6.1 | 20.9* | -2.8 | 18.9* | 21.2*
N#Cc1c(-c2ccco2)nc(SCc2ccc(F)cc2)[nH]c1=O | -31.7 | 3.5 | -0.5 | 29.2 | -0.5 | 4.8 | · | ·
O=C(NCCO)c1cccc(-c2cnc3cccnn23)c1 | 7.9 | 7.1 | · | · | 53.5* | -1.9 | 37.7* | 37.1*
CCN(CC)C(=O)CC[C@@H]1CC[C@]2(CCCN(C(=O)c3cccnc3)C2)O1 | · | -6.8 | · | · | 0.5 | 0.6 | · | ·
